Test results: ChEMBL document CHEMBL1125920, “Synthesis and biological activity of 5-alkyl-1,7,8-trisubstituted-6-fluoroquinoline-3-carboxylic acids” (1991)
In brackets after ≈: the same amount, converted by molar mass. Values belong to the molecule of their own block, whether it stands above or below them.

Tests used:
[1] = MIC ratio measured as the mean MICs of gram-positive bacteria; type: functional
How it was run: (§1)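 Geometric mean of the MICs (µg/mL) over the Gram-negative or the Gram-positive strains of the 10-organism microtitration panel, calculated separately for each class.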

Streptococcus pneumoniae = assay: Antibacterial activity was determined against gram positive organism, Streptococcus pneumoniae (SV-1); type: functional
How it was run: (§2)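 MIC by standard microtitration against a panel of 10 representative Gram-negative and Gram-positive organisms; values reported in µg/mL.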

Pseudomonas aeruginosa = assay: Antibacterial activity was determined against gram negative organism, Pseudomonas aeruginosa (UI-18); type: functional; how it was run: as §2
Staphylococcus aureus [2] = assay: Antibacterial activity was determined against gram positive organism, Staphylococcus aureus (UC76); type: functional; how it was run: as §2
Klebsiella pneumoniae = assay: Antibacterial activity was determined against gram negative organism, K. pneumoniae (MGH-2); type: functional; how it was run: as §2
Mus musculus [3] = assay: In vivo subcutaneous protective dose was determined in female charles river CD-1 mice infected with Escherichia coli (vogel); type: functional; conditions: sc, read-out: PD50
How it was run: (§3)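 Acute lethal systemic infection model in mice; drug given by subcutaneous injection; potency read out as median protective dose (PD50), in mg/kg.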

Streptococcus pyogenes = assay: Antibacterial activity was determined against gram positive organism, Streptococcus pyogenes (C203); type: functional; how it was run: as §2
Mus musculus [4] = assay: In vivo subcutaneous protective dose was determined in female charles river CD-1 mice infected with Streptococcus pneumoniae; type: functional; conditions: sc, read-out: PD50; how it was run: as §3
Bacteria = assay: Antibacterial activity was determined against gram negative organism, Providencia rettgeri. (M1771); type: functional; how it was run: as §2
Enterobacter cloacae = assay: Antibacterial activity against gram negative organism, […] (MA2646); type: functional
Mus musculus [5] = assay: In vivo oral protective dose was determined in female charles river CD-1 mice infected with Streptococcus pneumoniae; type: functional; conditions: read-out: PD50
How it was run: (§4)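 Acute lethal systemic infection model in mice; drug given orally by gavage; potency read out as median protective dose (PD50), in mg/kg.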

Mus musculus [6] = assay: In vivo oral protective dose was determined in female charles river CD-1 mice infected with Escherichia coli (vogel); type: functional; conditions: Mus musculus, po; read-out: PD50; how it was run: as §4
Escherichia coli = assay: Antibacterial activity was determined against gram negative organism, E. coli(vogel); type: functional; how it was run: as §2
[7] = MIC ratio measured as the mean MICs of gram-negative bacteria; type: functional; how it was run: as §1
[8] = biological target: DNA gyrase (Escherichia coli) (UniProt P0AES6+P0AES4)
Staphylococcus aureus [9] = assay: Antibacterial activity was determined against gram positive organism, Staphylococcus aureus (H228); type: functional; how it was run: as §2
Enterococcus faecalis = assay: Antibacterial activity was determined against gram positive organism, Streptococcus faecalis (MGH-2); type: functional; how it was run: as §2

Compound: Cc1c(F)c(N2CCNCC2)cc2c1c(=O)c(C(=O)O)cn2C1CC1
- Ratio [1]: 0.057
- MIC (Streptococcus pneumoniae): 0.05 µg/mL (≈ 0.145 µM)
- MIC (Pseudomonas aeruginosa): 0.2 µg/mL (≈ 0.579 µM)
- MIC (Staphylococcus aureus [2]): 0.025 µg/mL (≈ 0.0724 µM)
- MIC (Klebsiella pneumoniae): 0.05 µg/mL (≈ 0.145 µM)
- ED50 (Mus musculus [3]): 0.4 mg/kg
- MIC (Streptococcus pyogenes): 0.1 µg/mL (≈ 0.29 µM)
- ED50 (Mus musculus [4]): 21 mg/kg
- MIC (Bacteria): 0.1 µg/mL (≈ 0.29 µM)
- MIC (Enterobacter cloacae): 0.013 µg/mL (≈ 0.0376 µM)
- ED50 (Mus musculus [5]): 100 mg/kg
- ED50 (Mus musculus [6]): 1.5 mg/kg
- MIC (Escherichia coli): 0.013 µg/mL (≈ 0.0376 µM)
- Ratio [7]: 0.044
- DNA cleavage [8]: 0.3 µg/mL
- MIC (Staphylococcus aureus [9]): 0.1 µg/mL (≈ 0.29 µM)
- MIC (Enterococcus faecalis): 0.05 µg/mL (≈ 0.145 µM)

Compound: Cc1c(F)c(N2CCNCC2)c(F)c2c1c(=O)c(C(=O)O)cn2C1CC1
- Ratio [1]: 0.033
- MIC (Streptococcus pneumoniae): 0.025 µg/mL (≈ 0.0688 µM)
- MIC (Pseudomonas aeruginosa): 0.2 µg/mL (≈ 0.55 µM)
- MIC (Staphylococcus aureus [2]): 0.025 µg/mL (≈ 0.0688 µM)
- MIC (Klebsiella pneumoniae): 0.025 µg/mL (≈ 0.0688 µM)
- ED50 (Mus musculus [3]): 0.2 mg/kg
- MIC (Streptococcus pyogenes): 0.05 µg/mL (≈ 0.138 µM)
- ED50 (Mus musculus [4]): 13.5 mg/kg
- MIC (Bacteria): 0.05 µg/mL (≈ 0.138 µM)
- MIC (Enterobacter cloacae): 0.025 µg/mL (≈ 0.0688 µM)
- ED50 (Mus musculus [5]): 14 mg/kg
- ED50 (Mus musculus [6]): 0.4 mg/kg
- MIC (Escherichia coli): 0.025 µg/mL (≈ 0.0688 µM)
- Ratio [7]: 0.043
- DNA cleavage [8]: 2.75 µg/mL
- MIC (Staphylococcus aureus [9]): 0.025 µg/mL (≈ 0.0688 µM)
- MIC (Enterococcus faecalis): 0.05 µg/mL (≈ 0.138 µM)

Compound: CC1CN(c2cc3c(cc2F)c(=O)c(C(=O)O)cn3C2CC2)CCN1 (stereo unspecified)
- Ratio [1]: 0.23
- MIC (Streptococcus pneumoniae): 0.2 µg/mL (≈ 0.579 µM)
- MIC (Pseudomonas aeruginosa): 0.4 µg/mL (≈ 1.16 µM)
- MIC (Staphylococcus aureus [2]): 0.1 µg/mL (≈ 0.29 µM)
- MIC (Klebsiella pneumoniae): 0.05 µg/mL (≈ 0.145 µM)
- ED50 (Mus musculus [3]): 0.4 mg/kg
- MIC (Streptococcus pyogenes): 0.2 µg/mL (≈ 0.579 µM)
- ED50 (Mus musculus [4]): 12 mg/kg
- MIC (Bacteria): 0.1 µg/mL (≈ 0.29 µM)
- ED50 (Mus musculus [5]): 39 mg/kg
- ED50 (Mus musculus [6]): 1 mg/kg
- Ratio [7]: 0.066
- MIC (Staphylococcus aureus [9]): 0.4 µg/mL (≈ 1.16 µM)
- MIC (Enterococcus faecalis): 0.4 µg/mL (≈ 1.16 µM)

Compound: Cc1c(F)c(N2CCC(N)C2)c(F)c2c1c(=O)c(C(=O)O)cn2C1CC1 (stereo unspecified)
- Ratio [1]: 0.0082
- MIC (Streptococcus pneumoniae): 0.003 µg/mL (≈ 0.00826 µM)
- MIC (Pseudomonas aeruginosa): 0.4 µg/mL (≈ 1.1 µM)
- MIC (Staphylococcus aureus [2]): 0.003 µg/mL (≈ 0.00826 µM)
- MIC (Klebsiella pneumoniae): 0.013 µg/mL (≈ 0.0358 µM)
- ED50 (Mus musculus [3]): 0.5 mg/kg
- MIC (Streptococcus pyogenes): 0.013 µg/mL (≈ 0.0358 µM)
- ED50 (Mus musculus [4]): 1.6 mg/kg
- MIC (Bacteria): 0.025 µg/mL (≈ 0.0688 µM)
- MIC (Enterobacter cloacae): 0.006 µg/mL (≈ 0.0165 µM)
- ED50 (Mus musculus [5]): 3 mg/kg
- ED50 (Mus musculus [6]): 2 mg/kg
- MIC (Escherichia coli): 0.006 µg/mL (≈ 0.0165 µM)
- Ratio [7]: 0.021
- DNA cleavage [8]: 3 µg/mL
- MIC (Staphylococcus aureus [9]): 0.013 µg/mL (≈ 0.0358 µM)
- MIC (Enterococcus faecalis): 0.025 µg/mL (≈ 0.0688 µM)

Compound: Cc1c(F)c(N2CCNC(C)C2)c(F)c2c1c(=O)c(C(=O)O)cn2C1CC1 (stereo unspecified)
- Ratio [1]: 0.033
- MIC (Streptococcus pneumoniae): 0.025 µg/mL (≈ 0.0662 µM)
- MIC (Pseudomonas aeruginosa): 0.4 µg/mL (≈ 1.06 µM)
- MIC (Staphylococcus aureus [2]): 0.013 µg/mL (≈ 0.0344 µM)
- MIC (Klebsiella pneumoniae): 0.05 µg/mL (≈ 0.132 µM)
- ED50 (Mus musculus [3]): 0.4 mg/kg
- MIC (Streptococcus pyogenes): 0.05 µg/mL (≈ 0.132 µM)
- ED50 (Mus musculus [4]): 11 mg/kg
- MIC (Bacteria): 0.1 µg/mL (≈ 0.265 µM)
- MIC (Enterobacter cloacae): 0.025 µg/mL (≈ 0.0662 µM)
- ED50 (Mus musculus [5]): 12 mg/kg
- ED50 (Mus musculus [6]): 0.75 mg/kg
- MIC (Escherichia coli): 0.025 µg/mL (≈ 0.0662 µM)
- Ratio [7]: 0.066
- DNA cleavage [8]: 3 µg/mL
- MIC (Staphylococcus aureus [9]): 0.025 µg/mL (≈ 0.0662 µM)
- MIC (Enterococcus faecalis): 0.1 µg/mL (≈ 0.265 µM)

Compound: O=C(O)c1cn(C2CC2)c2c(F)c(N3CCNCC3)c(F)cc2c1=O
- Ratio [1]: 0.4
- ED50 (Mus musculus [3]): 0.25 mg/kg
- ED50 (Mus musculus [4]): 29 mg/kg
- MIC (Bacteria): 0.1 µg/mL (≈ 0.286 µM)
- MIC (Enterobacter cloacae): 0.05 µg/mL (≈ 0.143 µM)
- ED50 (Mus musculus [5]): 59 mg/kg
- ED50 (Mus musculus [6]): 0.45 mg/kg
- Ratio [7]: 0.076
- DNA cleavage [8]: 0.5 µg/mL

Compound: CCNCC1CCN(c2c(F)c(C)c3c(=O)c(C(=O)O)cn(C4CC4)c3c2F)C1 (stereo unspecified)
- Ratio [1]: 0.0071
- MIC (Streptococcus pneumoniae): 0.003 µg/mL (≈ 0.0074 µM)
- MIC (Pseudomonas aeruginosa): 0.8 µg/mL (≈ 1.97 µM)
- MIC (Staphylococcus aureus [2]): 0.003 µg/mL (≈ 0.0074 µM)
- MIC (Klebsiella pneumoniae): 0.1 µg/mL (≈ 0.247 µM)
- ED50 (Mus musculus [3]): 3 mg/kg
- MIC (Streptococcus pyogenes): 0.006 µg/mL (≈ 0.0148 µM)
- ED50 (Mus musculus [4]): 1.6 mg/kg
- MIC (Bacteria): 0.2 µg/mL (≈ 0.493 µM)
- MIC (Enterobacter cloacae): 0.1 µg/mL (≈ 0.247 µM)
- ED50 (Mus musculus [5]): 2.8 mg/kg
- ED50 (Mus musculus [6]): 14 mg/kg
- MIC (Escherichia coli): 0.05 µg/mL (≈ 0.123 µM)
- Ratio [7]: 0.15
- DNA cleavage [8]: 3 µg/mL
- MIC (Staphylococcus aureus [9]): 0.013 µg/mL (≈ 0.0321 µM)
- MIC (Enterococcus faecalis): 0.025 µg/mL (≈ 0.0617 µM)

Compound: CCNCC1CCN(c2c(F)cc3c(=O)c(C(=O)O)cn(C4CC4)c3c2F)C1 (stereo unspecified) [PD-117558]
- Ratio [1]: 0.025
- MIC (Pseudomonas aeruginosa): 0.4 µg/mL (≈ 1.02 µM)
- MIC (Staphylococcus aureus [2]): 0.013 µg/mL (≈ 0.0332 µM)
- MIC (Klebsiella pneumoniae): 0.1 µg/mL (≈ 0.255 µM)
- ED50 (Mus musculus [3]): 1 mg/kg
- MIC (Streptococcus pyogenes): 0.025 µg/mL (≈ 0.0639 µM)
- ED50 (Mus musculus [4]): 2 mg/kg
- MIC (Bacteria): 0.2 µg/mL (≈ 0.511 µM)
- ED50 (Mus musculus [5]): 3.3 mg/kg
- ED50 (Mus musculus [6]): 4.2 mg/kg
- Ratio [7]: 0.13
- DNA cleavage [8]: 0.25 µg/mL

- MIC (Streptococcus pneumoniae): 1.6 µg/mL (≈ 4.43 µM)
- MIC (Pseudomonas aeruginosa): 3.1 µg/mL (≈ 8.58 µM)
- MIC (Staphylococcus aureus [2]): 0.2 µg/mL (≈ 0.553 µM)
- MIC (Klebsiella pneumoniae): 0.8 µg/mL (≈ 2.21 µM)
- MIC (Streptococcus pyogenes): 3.1 µg/mL (≈ 8.58 µM)
- MIC (Bacteria): 1.6 µg/mL (≈ 4.43 µM)
- MIC (Enterobacter cloacae): 0.4 µg/mL (≈ 1.11 µM)
- MIC (Escherichia coli): 0.2 µg/mL (≈ 0.553 µM)
- DNA cleavage [8]: 8.8 µg/mL
- MIC (Staphylococcus aureus [9]): 1.6 µg/mL (≈ 4.43 µM)
- MIC (Enterococcus faecalis): 1.6 µg/mL (≈ 4.43 µM)
Compound: CCn1cc(C(=O)O)c(=O)c2c(C)c(F)c(N3CC(C)NC(C)C3)cc21 (stereo unspecified)
- Ratio [1]: 1.2
- Ratio [7]: 0.79

- MIC (Streptococcus pneumoniae): 0.025 µg/mL (≈ 0.0544 µM)
- MIC (Pseudomonas aeruginosa): 3.1 µg/mL (≈ 6.75 µM)
- MIC (Staphylococcus aureus [2]): 0.025 µg/mL (≈ 0.0544 µM)
- MIC (Klebsiella pneumoniae): 0.8 µg/mL (≈ 1.74 µM)
- MIC (Streptococcus pyogenes): 0.025 µg/mL (≈ 0.0544 µM)
- MIC (Bacteria): 1.6 µg/mL (≈ 3.48 µM)
- MIC (Enterobacter cloacae): 0.8 µg/mL (≈ 1.74 µM)
- MIC (Escherichia coli): 0.4 µg/mL (≈ 0.871 µM)
- DNA cleavage [8]: 0.75 µg/mL
- MIC (Staphylococcus aureus [9]): 0.1 µg/mL (≈ 0.218 µM)
- MIC (Enterococcus faecalis): 0.2 µg/mL (≈ 0.435 µM)
Compound: CCNCC1CCN(c2cc3c(c(C)c2F)c(=O)c(C(=O)O)cn3-c2ccc(F)cc2F)C1 (stereo unspecified)
- Ratio [1]: 0.05
- Ratio [7]: 1.05
